# Data reported in publication PMC9292719 (Diabetes, Obesity & Metabolism, 2021).
# Marks after values point to notes of the source that are not given here.
# Experiments:
# healthy subjects [1] = assay: Safety: treatment-emergent adverse events; format: in vivo, human; details: single s.c. dose 0.2 U/kg; for Headache, number of subjects / Headache, percentage of subjects / Hypoglycaemia, events (one subject each) / Injection site erythema, number of subjects / Injection site erythema, percentage of subjects / Nasopharyngitis, number of subjects / Nasopharyngitis, percentage of subjects: TEAE
# Outline: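 In a randomized three-period crossover with washouts, each subject received a single 0.2 U/kg s.c. dose per period. Treatment-emergent adverse events were recorded per treatment and graded mild, moderate or severe. They were summarised descriptively by visit/treatment as subject counts, percentages and event numbers.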
# [2] = format: in vivo, human
# Outline: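 Healthy volunteers in a randomized crossover each received a single 0.2 U/kg s.c. dose per period. Plasma was sampled predose and from 5 to 720 min postdose. Insulin aspart, with 15N-labelled internal standard, was captured on anti-insulin antibody magnetic beads and measured by UPLC-MS/MS (range 100-8000 pg/mL). AUC ratios and CIs came from Fieller's theorem. Time endpoints were summarised descriptively by treatment.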
# healthy subjects [3] = assay: Pharmacodynamics: automated euglycaemic glucose clamp; format: in vivo, human; details: Ref‐InsAsp‐US vs. Ref‐InsAsp‐EU (N = 65); two-sided 90% CI; Fieller's theorem
# Outline: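 Healthy adults aged 18-65 with BMI 18.5-29.0 kg/m2 and fasting glucose ≤5.5 mmol/L. Randomized crossover: single 0.2 U/kg s.c. dose per period, 12- to 16-day washout. Before dosing, variable i.v. human insulin brought blood glucose to the 81 mg/dL target. Glucose infusion was then adjusted automatically over a 12 h clamp, GIR logged every minute. Partial-AUC ratios with CIs came from Fieller's theorem.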
# [4] = Ref‐InsAsp‐US vs. Ref‐InsAsp‐EU (N = 66), two-sided 90% CI, Fieller's theorem
# [5] = healthy subjects, single s.c. dose 0.2 U/kg, plasma, arithmetic mean (SD)
Substance,"Headache, number of subjects (healthy subjects [1])","Headache, percentage of subjects (healthy subjects [1]) [%]","Hypoglycaemia, events (one subject each) (healthy subjects [1])","Injection site erythema, number of subjects (healthy subjects [1])","Injection site erythema, percentage of subjects (healthy subjects [1]) [%]","Nasopharyngitis, number of subjects (healthy subjects [1])","Nasopharyngitis, percentage of subjects (healthy subjects [1]) [%]",Number of TEAE events (healthy subjects [1]) [events],"Subjects with at least one TEAE, percentage (healthy subjects [1]) [%]","AUC0‐6h LS‐mean ratio [2, 4]","AUC6‐12h LS‐mean ratio [2, 4]","t50%‐late (time to half‐maximum after Cmax) [2, 5]","tmax (time to maximum observed insulin aspart concentration) [2, 5]","λz (terminal elimination rate constant) [2, 5]","AUCGIR,0‐4h LS‐mean ratio (healthy subjects [3])","AUCGIR,0‐6h LS‐mean ratio (healthy subjects [3])","AUCGIR,6h‐last LS‐mean ratio (healthy subjects [3])","Subjects with at least one treatment‐emergent adverse event (TEAE), number (healthy subjects [1]) [subjects]","t50%‐early (time to half‐maximum before Cmax) [2, 5]"
"MYL‐1601D: rapid‐acting human insulin analogue, biosimilar insulin aspart 100 U/mL, produced by recombinant DNA technology utilizing Pichia pastoris (Mylan)",four,5.7,one,two,2.9,three,4.3,18,15.7,,,,,,,,,,
Insulin aspart [Ref‐InsAsp‐US],five,7.2,one,one,1.4,none,,12,15.9,99.71 (97.90; 101.52) %,107.18 (83.81; 137.45) %,3.13 (0.86) h,1.11 (0.45) h,0.82 (0.27) /h,94.11 (90.37; 97.99) ^b %,94.81 (91.46; 98.27) ^b %,101.05 (95.75; 106.64) ^b %,11,
Insulin aspart [Ref‐InsAsp‐EU],eight,11.9,,one,1.5,two,3.0,13,19.4,,,3.1 (0.84) h,1.10 (0.53) h,0.86 (0.28) /h,,,,13,0.45 (0.12) h
